Test system: Fibroblast
Assay: Multiplex assay against human fibroblast
Type: toxicity, cell-based
Procedure, shortened: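 On a CQ1 microscope at 37°C and 5% CO2, live cells were imaged after compound addition. They had been stained at seeding with Hoechst33342, BioTracker Green Microtubule Cytoskeleton Dye, MitoTracker Red and Annexin V Alexa Fluor 680. CellPathfinder machine-learning gating assigned cells to Hoechst high-intensity objects or normal cells, normal cells to healthy, pyknosed or fragmented nuclei, and pyknosed cells to mitotic or apoptotic. Tubulin, mitochondrial-mass and membrane-permeability phenotypes are per cents of healthy-nucleus cells.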

[1] = 12 h, 1 µM, compound concentration 1 uM, replicate 1
[2] = 12 h, 1 µM, compound concentration 1 uM, replicate 2
[3] = 12 h, 10 µM, compound concentration 10 uM, replicate 1
[4] = 12 h, 10 µM, compound concentration 10 uM, replicate 2
[5] = 24 h, 1 µM, compound concentration 1 uM, replicate 1
[6] = 24 h, 1 µM, compound concentration 1 uM, replicate 2
[7] = 24 h, 10 µM, compound concentration 10 uM, replicate 1
[8] = 24 h, 10 µM, compound concentration 10 uM, replicate 2
[9] = 48 h, 1 µM, compound concentration 1 uM, replicate 1
[10] = 48 h, 1 µM, compound concentration 1 uM, replicate 2
[11] = 48 h, 10 µM, compound concentration 10 uM, replicate 1
[12] = 48 h, 10 µM, compound concentration 10 uM, replicate 2

Cc1cccc(NC(=O)CN2CCC(c3ccccn3)CC2)c1.Cl.Cl
Population Apoptotic (%) [1]: 47%
Population Fragmented Nuclei (%) [1]: 16%
Population Healthy Nuclei (%) [1]: 70%
Population Hoechst High Intensity Objects (%) [1]: 4%
Population Membrane Permeable-Phenotype (%) [1]: 0%
Population Mitochondria Different-Phenotype (%) [1]: 6%
Population Mitotic Cells (%) [1]: 52%
Population Normal (%) [1]: 95%
Population Pyknosed Nuclei (%) [1]: 12%
Population Tubulin-Different-Phenotype (%) [1]: 34%
Total Cell Count [1]: 140
Population Apoptotic (%) [2]: 33%
Population Fragmented Nuclei (%) [2]: 25%
Population Healthy Nuclei (%) [2]: 55%
Population Hoechst High Intensity Objects (%) [2]: 6%
Population Membrane Permeable-Phenotype (%) [2]: 2%
Population Mitochondria Different-Phenotype (%) [2]: 5%
Population Mitotic Cells (%) [2]: 66%
Population Normal (%) [2]: 93%
Population Pyknosed Nuclei (%) [2]: 19%
Population Tubulin-Different-Phenotype (%) [2]: 35%
Total Cell Count [2]: 232
Population Apoptotic (%) [3]: 59%
Population Fragmented Nuclei (%) [3]: 8%
Population Healthy Nuclei (%) [3]: 78%
Population Hoechst High Intensity Objects (%) [3]: 10%
Population Membrane Permeable-Phenotype (%) [3]: 1%
Population Mitochondria Different-Phenotype (%) [3]: 7%
Population Mitotic Cells (%) [3]: 40%
Population Normal (%) [3]: 89%
Population Pyknosed Nuclei (%) [3]: 13%
Population Tubulin-Different-Phenotype (%) [3]: 36%
Total Cell Count [3]: 229
Population Apoptotic (%) [4]: 34%
Population Fragmented Nuclei (%) [4]: 45%
Population Healthy Nuclei (%) [4]: 30%
Population Hoechst High Intensity Objects (%) [4]: 2%
Population Membrane Permeable-Phenotype (%) [4]: 6%
Population Mitochondria Different-Phenotype (%) [4]: 10%
Population Mitotic Cells (%) [4]: 65%
Population Normal (%) [4]: 98%
Population Pyknosed Nuclei (%) [4]: 23%
Population Tubulin-Different-Phenotype (%) [4]: 56%
Total Cell Count [4]: 100
Population Apoptotic (%) [5]: 50%
Population Fragmented Nuclei (%) [5]: 18%
Population Healthy Nuclei (%) [5]: 70%
Population Hoechst High Intensity Objects (%) [5]: 2%
Population Membrane Permeable-Phenotype (%) [5]: 0%
Population Mitochondria Different-Phenotype (%) [5]: 8%
Population Mitotic Cells (%) [5]: 50%
Population Normal (%) [5]: 97%
Population Pyknosed Nuclei (%) [5]: 10%
Population Tubulin-Different-Phenotype (%) [5]: 25%
Total Cell Count [5]: 134
Population Apoptotic (%) [6]: 40%
Population Fragmented Nuclei (%) [6]: 26%
Population Healthy Nuclei (%) [6]: 53%
Population Hoechst High Intensity Objects (%) [6]: 4%
Population Membrane Permeable-Phenotype (%) [6]: 4%
Population Mitochondria Different-Phenotype (%) [6]: 6%
Population Mitotic Cells (%) [6]: 59%
Population Normal (%) [6]: 95%
Population Pyknosed Nuclei (%) [6]: 19%
Population Tubulin-Different-Phenotype (%) [6]: 30%
Total Cell Count [6]: 239
Population Apoptotic (%) [7]: 64%
Population Fragmented Nuclei (%) [7]: 11%
Population Healthy Nuclei (%) [7]: 81%
Population Hoechst High Intensity Objects (%) [7]: 7%
Population Membrane Permeable-Phenotype (%) [7]: 0%
Population Mitochondria Different-Phenotype (%) [7]: 11%
Population Mitotic Cells (%) [7]: 35%
Population Normal (%) [7]: 92%
Population Pyknosed Nuclei (%) [7]: 6%
Population Tubulin-Different-Phenotype (%) [7]: 38%
Total Cell Count [7]: 217
Population Apoptotic (%) [8]: 42%
Population Fragmented Nuclei (%) [8]: 45%
Population Healthy Nuclei (%) [8]: 34%
Population Hoechst High Intensity Objects (%) [8]: 0%
Population Membrane Permeable-Phenotype (%) [8]: 11%
Population Mitotic Cells (%) [8]: 57%
Population Normal (%) [8]: 100%
Population Pyknosed Nuclei (%) [8]: 20%
Population Tubulin-Different-Phenotype (%) [8]: 50%
Total Cell Count [8]: 105
Population Apoptotic (%) [9]: 80%
Population Fragmented Nuclei (%) [9]: 25%
Population Healthy Nuclei (%) [9]: 63%
Population Hoechst High Intensity Objects (%) [9]: 3%
Population Membrane Permeable-Phenotype (%) [9]: 1%
Population Mitochondria Different-Phenotype (%) [9]: 3%
Population Mitotic Cells (%) [9]: 20%
Population Normal (%) [9]: 96%
Population Pyknosed Nuclei (%) [9]: 11%
Population Tubulin-Different-Phenotype (%) [9]: 28%
Total Cell Count [9]: 138
Population Apoptotic (%) [10]: 60%
Population Fragmented Nuclei (%) [10]: 31%
Population Healthy Nuclei (%) [10]: 55%
Population Membrane Permeable-Phenotype (%) [10]: 4%
Population Mitotic Cells (%) [10]: 39%
Population Pyknosed Nuclei (%) [10]: 12%
Population Tubulin-Different-Phenotype (%) [10]: 35%
Total Cell Count [10]: 229
Population Apoptotic (%) [11]: 76%
Population Fragmented Nuclei (%) [11]: 17%
Population Healthy Nuclei (%) [11]: 75%
Population Hoechst High Intensity Objects (%) [11]: 7%
Population Membrane Permeable-Phenotype (%) [11]: 2%
Population Mitochondria Different-Phenotype (%) [11]: 5%
Population Mitotic Cells (%) [11]: 23%
Population Normal (%) [11]: 92%
Population Pyknosed Nuclei (%) [11]: 7%
Population Tubulin-Different-Phenotype (%) [11]: 44%
Total Cell Count [11]: 238
Population Apoptotic (%) [12]: 28%
Population Fragmented Nuclei (%) [12]: 54%
Population Healthy Nuclei (%) [12]: 39%
Population Hoechst High Intensity Objects (%) [12]: 1%
Population Mitochondria Different-Phenotype (%) [12]: 16%
Population Mitotic Cells (%) [12]: 71%
Population Normal (%) [12]: 98%
Population Pyknosed Nuclei (%) [12]: 6%
Population Tubulin-Different-Phenotype (%) [12]: 61%
Total Cell Count [12]: 109
